Compound activity (PubChem)
This is a sample that favours compounds with a hit; in the whole collection about 4.2% have one here.
SENP1 inh – SENP1 (human) catalytic domain inhibition | Q9P0U3 | recombinant SENP1 catalytic domain, CyPet-SUMO1-YPet FRET cleavage | inhibition, % at 10 µM | 360,000 tested, 0.21% active;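 active = inhibition at least 30% at 10 µM, raw YFP signal under a set limit, fluorescence ratio 0.5 to 1.5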;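 also: 0% = enzyme with DMSO and 100% = no enzyme wells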
Target sequence (Q9P0U3 419-644 limits assumed): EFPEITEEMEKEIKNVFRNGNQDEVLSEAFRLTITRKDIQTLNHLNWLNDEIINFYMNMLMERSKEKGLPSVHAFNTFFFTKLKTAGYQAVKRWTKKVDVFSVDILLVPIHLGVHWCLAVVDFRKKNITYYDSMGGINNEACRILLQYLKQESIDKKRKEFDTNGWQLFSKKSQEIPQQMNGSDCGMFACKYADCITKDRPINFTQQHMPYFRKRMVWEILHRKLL
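Test system: human SENP1 catalytic domain; medium: Tris pH 8 buffer plus EDTA, NaCl, BME, BSA, NP40, catalase; incubation: 50 min reaction at room temperature; technique: FRET, CFP and YFP emission; controls: no-enzyme low control and enzyme-plus-DMSO high control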
CTSL1 counter – counter-screen for PFM18AAP inhibitors: inhibitors of F. hepatica cathepsin L1 | recombinant F. hepatica cathepsin L1, Z-Leu-Arg-MCA fluorescence | inhibition, % at 5.96 µM | 300,000 tested, 0.49% active;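 active = inhibition above the mean of all tested compounds plus 3 SD, set per screening campaign, cut at about 17% in these data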;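 also: 0% = plate median of test compound wells and 100% = 1 µM Z-Phe-Ala-diazomethylketone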
AHR activator – activators of human aryl hydrocarbon receptor | P35869 | AHR-responsive luciferase reporter cells, luminescence | activation, % at 5 µM | 320,000 tested, 2.5% active; in the data active = activation above about 47%;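 also: 0% = vehicle wells and 100% = reference agonist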
FXN GAA850 act – frataxin GAA850 promoter activation; activation, % at 6 µM; HEK293 lucGAA850 FXN promoter luciferase reporter, 24 h; percent of 10 µM SAHA response; AID 540364; 360,000 tested, 0.56% active;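 active = activation above the average of all compounds screened plus 3 SD, cutoff fixed separately per campaign, cut at about 7.5% in these data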;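 also: 0% = DMSO wells and 100% = 10 µM SAHA wells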
HDAC3 inhib – human HDAC3 inhibition; O15379; recombinant HDAC3, fluorogenic peptide/trypsin coupled, fluorescence; inhibition, % at 8.3 µM; 320,000 tested, 0.15% active; AID 2718; in the data active = inhibition above about 26%, passing the limit was not always enough; inconclusive = no clear call, values can overlap the other calls
Target sequence (O15379 whole entry, looked up): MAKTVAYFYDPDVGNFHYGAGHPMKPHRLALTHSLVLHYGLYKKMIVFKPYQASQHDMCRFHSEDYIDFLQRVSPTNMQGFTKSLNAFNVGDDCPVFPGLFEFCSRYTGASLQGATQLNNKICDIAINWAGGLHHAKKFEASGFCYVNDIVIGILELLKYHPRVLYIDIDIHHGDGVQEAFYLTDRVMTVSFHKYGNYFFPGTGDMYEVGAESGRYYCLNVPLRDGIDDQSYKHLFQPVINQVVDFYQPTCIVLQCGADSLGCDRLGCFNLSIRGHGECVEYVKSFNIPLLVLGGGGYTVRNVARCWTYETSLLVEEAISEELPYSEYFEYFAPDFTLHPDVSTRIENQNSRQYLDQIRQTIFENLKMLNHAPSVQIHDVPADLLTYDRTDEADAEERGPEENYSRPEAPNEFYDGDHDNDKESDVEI
M18AAP inhibitor – blocks P. falciparum M18 aspartyl aminopeptidase. recombinant PfM18AAP, H-Glu-NHMec fluorogenic cleavage. inhibition, % at 7.35 µM. 290,000 tested, 1.2% active;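 active = inhibition above the campaign mean inhibition over all tested compounds plus 3 SD, cut at about 28% in these data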;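 also: 0% = plate median of test compound wells and 100% = 2 mM ZnCl2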
* = called active by the depositor; ? = inconclusive; . = no result shown.

SMILES	SENP1 inh	CTSL1 counter	AHR activator	FXN GAA850 act	HDAC3 inhib	M18AAP inhibitor
COc1cccc(/C=N/Nc2cc(N3CCOCC3)ncn2)c1O	-27.1	-0.6	47.5*	-0.8	1.9	10.8
COc1ccc(Nc2cc(C(=O)N3CCc4ccccc4C3)c3ccccc3n2)c(OC)c1	-2.5	-1.0	55.4*	-1.3	16.1	0.7
O=[N+]([O-])c1cc(-c2nnc(N3CCOCC3)c3ccccc23)ccc1N1CCOCC1	2.4	-2.5	-0.1	4.1	10.5	2.6
CCCCNC(=O)C(NC(=O)Cc1cc(C(F)(F)F)cc(C(F)(F)F)c1)C(=O)c1ccccc1 (stereo unspecified)	-13.0	.	.	.	.	.
CCN(CC)S(=O)(=O)c1ccc(C(=O)/C=C/c2ccc(-c3ccc([N+](=O)[O-])cc3)o2)cc1	-34.8	-1.9	5.8	1.5	-6.3	28.2*
COc1ccc(S(=O)(=O)N(CC(=O)NN=C2CCN(C)CC2)c2cc(Cl)ccc2OC)cc1OC	-0.6	-5.0	2.4	2.0	-5.8	1.7
CCC(=O)Nc1ccc(S(=O)(=O)NC[C@H]2O[C@@H](n3cnc4c(=O)[nH]c(N)nc43)[C@H](O)[C@@H]2O)cc1	-2.8	.	.	.	.	.
O=C1N(Cc2cccnc2)C[C@@H]2C[C@@H](c3cccc(OC4CCCC4)c3)N3CCC[C@@]123	0.0	-2.5	3.5	2.5	-0.2	4.2
O=C(NC1CCCCC1)N1CCCCCCC1	4.7	18.1*	-1.6	1.6	-0.7	2.6
CCCCOc1ccccc1NC(=O)c1ccco1	1.8	-4.0	-2.4	2.8	13.9	-6.6
CCN1CCc2c(C#N)c(N3CCOCC3)nc(N3CCOCC3)c2C1	-31.1	3.2	8.2	0.7	-1.6	0.1
Cc1ccccc1-c1nc(-c2ccc(NC(=O)c3ccc(Br)o3)cc2)no1	2.0	0.1	20.9	-0.1	4.1	-1.7
COc1ccccc1-c1ncn(Cc2cccc(-c3ccccc3)c2)c1-c1ccco1	-7.2	.	.	.	.	.
CCOc1ccccc1NC(=O)c1csc(C)c1C	1.9	0.0	71.0*	0.9	14.2	-5.2
Nc1nc(N)nc(-c2cccc(Br)c2)n1	-1.1	.	.	4.6	.	.
Cc1nc2c(c(C)c1C#N)C(=O)c1ccccc1-2	0.8	1.5	72.0*	-0.3	-4.4	3.3
COC(=O)/C(=C/c1ccco1)NC(=O)c1ccccc1	0.2	1.7	4.3	3.2	.	-0.6
CSc1c(C#N)c(N)c(C#N)c2c1COC(C)(C)C2	-29.7	17.5*	3.3	6.2	3.5	4.4
N#Cc1ccc(-c2ccc(C3Nc4ccccc4C(=O)N3O)o2)cc1 (stereo unspecified)	-2.5	.	-1.2	0.8	-2.4	.
CCCc1c(C)nc(N2CCN(c3ccccc3OC)CC2)[nH]c1=O	0.8	1.4	0.7	-0.7	0.2	-17.3
CC(=O)CSc1nnc(Cc2ccc([N+](=O)[O-])cc2)o1	1.8	0.9	1.2	-1.2	27.9*	7.3
CCOc1ccc2nc(NCCNC(=O)C(C)C)c(C)cc2c1	-0.7	-0.4	47.7*	2.5	-37.3	4.5
CCN(CC)C(=O)CC(c1ccc(F)cc1)c1ccco1 (stereo unspecified)	-9.3	49.1*	3.3	1.1	3.4	-8.1
C/C(=N\NC(=O)c1cc(-c2cccnc2)nc2ccccc12)c1ccc(O)cc1O	48.9*	8.4	15.1	-5.0	6.1	-2.7
CCOC(=O)C(=CN=C(N)Nc1nc2ccccc2o1)C(=O)OCC	-0.8	1.1	62.9*	-0.9	-4.2	15.3
SMILES	SENP1 inh	CTSL1 counter	AHR activator	FXN GAA850 act	HDAC3 inhib	M18AAP inhibitor
COc1ccc2c(c1)C1=NN(/C(C)=C\C(C)=O)C(c3ccccc3)C1CC2 (stereo unspecified)	-74.9	10.4	83.5*	1.9	-1.0	-0.8
Cc1cccc(-c2cc3nc(-c4ccccc4)cc(N4CCC5(CC4)OCCO5)n3n2)c1	-3.2	20.5*	19.9	1.0	-37.0	-4.6
CCN(C[C@H]1N[C@@](Cc2ccccc2)(C(=O)OC)[C@H]2C(=O)N(Cc3ccccc3)C(=O)[C@@H]12)C(=O)Nc1ccc(Cl)cc1	0.7	.	-0.6	-6.8	3.4	.
Cn1nc(-c2ccccc2)nc1-c1ccccc1	-2.0	1.4	48.3*	7.2	-6.3	.
COc1cc2c(cc1NC(=O)C(C)N1CCN(S(=O)(=O)c3ccc(C)c(C)c3)CC1)oc1ccccc12 (stereo unspecified)	-0.5	-2.1	59.1*	2.8	-0.3	-6.2
COc1ccc(N2C(=O)N3[C@@H]4c5ccccc5OC[C@@H]4[C@@H](c4ccccc4)[C@@]3(C)C2=O)cc1	2.2	.	-0.7	-2.8	-3.7	.
CC(C)(C)N(CC(=O)NC1CCCCC1)C(=O)CS(=O)CC(=O)Nc1ccc(F)cc1 (stereo unspecified)	0.3	-2.8	0.7	-0.8	-0.9	1.4
CCCS(=O)(=O)NC(=O)C1(C)CCN(C(=O)c2ccc(C(F)(F)F)cc2)C1 (stereo unspecified)	2.3	.	.	0.7	.	.
CCOC(=O)c1cc(CC)sc1NC(=O)COC(=O)c1cc[n+]([O-])cc1	-5.1	-1.7	1.5	5.0	-2.9	2.8
COc1cc(OC)c(-n2cc(-c3ccc(OC)c(OC)c3)[nH]c2=S)cc1Cl	-9.5	.	.	-0.6	4.1	31.5*
COc1ccccc1/C=C/C(=O)N1CCOCC1	2.3	2.3	30.2	0.3	-1.8	-1.1
Cc1ccc(S(=O)(=O)n2nc(OC(=O)c3ccccc3C)cc2N)cc1	2.4	-0.1	-3.3	-2.3	5.0	3.3
CCOC(=O)CCS(=O)(=O)c1nc(-c2ccccc2)cc(C(F)(F)F)n1	3.8	-1.5	-2.7	4.3	-17.0	-2.4
CN(Cc1nc2ccccc2c(=O)[nH]1)C(=O)c1cccc(NC(=O)c2cccs2)c1	-7.1	.	3.8	1.4	.	.
CCCC(=O)n1nc(-c2ccco2)nc1SCc1ccccc1	-2.1	-0.1	-0.5	0.6	47.8*	8.0
O=C(Nc1ncc2c(n1)-c1ccccc1CC2)C1CC1	2.1	-4.2	75.9*	0.5	-5.2	3.0
C=CCNc1ncnc2c1[nH]c1ccccc12	-6.4	1.9	28.5	-2.6	-17.5	-10.4
Cc1ccc(-c2cc(C(=O)N/N=C/c3ccoc3)c3ccccc3n2)cc1	2.3	.	.	0.7	5.1	-8.9
C/C(CC(=O)NCc1ccco1)=N\NC(=O)CC#N	1.8	-0.5	6.3	0.8	-10.6	30.3*
CC(=O)Oc1oc(-c2ccccc2)nc1C=Nc1ccccc1	-2.3	26.2*	3.8	0.4	?	-1.1
CCOc1cc(/C=C/c2cc(C(=O)O)c3ccccc3n2)ccc1OC	-46.0	5.2	7.6	-1.3	-1.1	-3.5
Cc1ccc(-c2nc3cnccn3c2Nc2ccc3c(c2)OCO3)cc1	-15.5	-1.7	55.7*	2.3	-0.1	12.6
CCOc1ccccc1Nc1ncnc2ccc(Br)cc12	0.3	-0.3	76.0*	0.1	-3.0	-6.3
CCN(CC)CCNC(=O)c1cc2c(-c3ccc(Cl)cc3)nn(C)c2s1	-7.2	-2.8	52.9*	-1.0	.	5.0
